PLCb3 inh = human PLC-beta3 inhibitors, primary screen, biochemical, fluorescence; 0.18% of 370,000 active; inhibition, % at 12.2 µM; Purified PLC-beta3, fluorogenic substrate;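 also: 0% = median of compound wells on plate and 100% = full blocker control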
Tb MetRS inh = T. brucei MetRS inhibitors, primary screen, biochemical, luminescence; purified T. brucei MetRS, ATP depletion, Kinase-Glo luminescence; inhibition, % at 11.9 µM; 0.4% of 360,000 active;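 active = inhibition above a per-plate cutoff of the control wells' mean inhibition plus 3 SD, cut at about 5.5% in these data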;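 also: 0% = DMSO wells median and 100% = median of wells with control inhibitor compound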
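Material: T. brucei methionyl-tRNA synthetase, purified; reagent: substrates ATP, L-methionine and bulk Escherichia coli tRNA; dosing: 11.9 µM single point; timing: 15 min plus 2 h at 25 °C; detection: luminescence of leftover ATP; evaluation: % inhibition; control set: DMSO-only wells as low control; replicates: singlicate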
PLC-gamma1 inh = PLC-gamma1 enzyme inhibitors, primary screen, biochemical, fluorescence, purified enzyme. 0.84% of 370,000 active. 1-phosphatidylinositol 4,5-bisphosphate phosphodiesterase gamma-1 (Homo sapiens), P19174. AID 720700, 2013. inhibition, % at 12.2 µM. fluorogenic substrate; in the data active = inhibition above about 9.5%
Target sequence (P19174 whole entry, looked up): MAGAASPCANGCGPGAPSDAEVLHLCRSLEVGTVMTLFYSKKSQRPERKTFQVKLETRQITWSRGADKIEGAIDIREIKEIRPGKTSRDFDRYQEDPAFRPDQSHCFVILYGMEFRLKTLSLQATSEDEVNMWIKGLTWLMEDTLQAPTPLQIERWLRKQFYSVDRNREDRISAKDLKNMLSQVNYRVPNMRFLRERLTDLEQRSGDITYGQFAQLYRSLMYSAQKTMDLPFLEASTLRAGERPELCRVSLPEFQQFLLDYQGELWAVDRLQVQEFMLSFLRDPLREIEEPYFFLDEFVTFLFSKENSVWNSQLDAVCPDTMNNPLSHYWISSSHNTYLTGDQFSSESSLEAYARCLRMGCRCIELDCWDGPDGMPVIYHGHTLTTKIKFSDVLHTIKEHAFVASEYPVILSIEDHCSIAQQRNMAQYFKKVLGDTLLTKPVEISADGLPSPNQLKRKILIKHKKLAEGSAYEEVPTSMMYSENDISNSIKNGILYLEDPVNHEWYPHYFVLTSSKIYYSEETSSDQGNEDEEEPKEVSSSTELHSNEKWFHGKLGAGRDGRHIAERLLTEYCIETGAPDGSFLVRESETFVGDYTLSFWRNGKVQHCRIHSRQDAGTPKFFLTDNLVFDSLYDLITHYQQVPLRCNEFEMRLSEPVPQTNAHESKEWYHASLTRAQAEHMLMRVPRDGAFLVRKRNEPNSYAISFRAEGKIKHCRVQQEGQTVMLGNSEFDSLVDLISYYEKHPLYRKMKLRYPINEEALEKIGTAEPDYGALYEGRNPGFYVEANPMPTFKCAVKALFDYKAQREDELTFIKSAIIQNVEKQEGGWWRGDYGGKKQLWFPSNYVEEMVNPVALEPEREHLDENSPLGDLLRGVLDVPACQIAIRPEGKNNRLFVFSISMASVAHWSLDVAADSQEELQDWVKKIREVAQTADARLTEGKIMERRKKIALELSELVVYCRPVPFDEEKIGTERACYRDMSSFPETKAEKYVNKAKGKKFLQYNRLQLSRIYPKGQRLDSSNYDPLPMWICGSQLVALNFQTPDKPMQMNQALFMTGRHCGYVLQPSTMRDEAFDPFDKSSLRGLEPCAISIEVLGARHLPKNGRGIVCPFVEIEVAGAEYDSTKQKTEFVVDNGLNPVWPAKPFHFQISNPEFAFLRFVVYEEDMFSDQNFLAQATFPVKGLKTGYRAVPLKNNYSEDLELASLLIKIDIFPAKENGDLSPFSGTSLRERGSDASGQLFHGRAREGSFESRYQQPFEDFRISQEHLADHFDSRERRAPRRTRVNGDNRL
sPLA2-III inh = human group III sPLA2 inhibitors, primary screen, biochemical, QFRET, BODIPY PC-A2 liposome substrate. Group 3 secretory phospholipase A2 (Homo sapiens), Q9NZ20. 0.56% of 370,000 active. inhibition, % at 12.2 µM. QFRET BODIPY PC-A2 liposome hydrolysis, fluorescence;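 active = inhibition above mean plus 3 SD of compounds lying within the high and low control bounds, cut at about 19% in these data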;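 also: 0% = median of test compound wells and 100% = no enzyme DMSO wells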
PLCgamma1 ctr = PLC-gamma1 enzyme inhibitors, counter-screen for PLC-beta3 inhibitor project, biochemical, fluorescence; shares compounds with PLC-gamma1 inh; purified PLC-gamma1, fluorogenic substrate; inhibition, % at 12.3 µM; 3.1% of 3,300 active; in the data active = inhibition above about 9.5%
PLCb3 confirm = PLC-beta3 inhibitor confirmation, biochemical, fluorescence, purified enzyme. fluorogenic substrate fluorescence. inhibition, % at 12.3 µM. 1% of 3,300 active. AID 743261, 2014. shares compounds with PLC-gamma1 inh
Starred values were filed as active, the others as inactive. This is a sample that favours compounds with a hit; in the whole collection about 1.9% have one here. Rule as the data show it, unless noted: active = inhibition above about 11%; inactive = the rest.

Screening CCOC(=O)c1cccc(S(=O)(=O)N2CCCC2)c1 returned PLCb3 inh 9.3, Tb MetRS inh -0.1, PLC-gamma1 inh 10.3*, sPLA2-III inh 9.0, PLCgamma1 ctr -7.6 and PLCb3 confirm -1.4.
O=C1CSc2ccc(C(=O)N3CCCC(C(=O)N4CCCN(Cc5ccccc5)CC4)C3)cc2N1 (stereo not given) was read as PLCb3 inh -1.7, PLC-gamma1 inh 2.7 and sPLA2-III inh 2.2.
`Cc1cc(C)n(CCC(=O)N/N=C/c2ccc(O)cc2)n1` gave PLCb3 inh 3.3, Tb MetRS inh -0.6, PLC-gamma1 inh -0.1 and sPLA2-III inh -1.4.
Screening COc1cccc(N2CCN(C(=O)CSc3nc4ncccc4[nH]3)CC2)c1 returned PLCb3 inh 3.0, PLC-gamma1 inh -0.4 and sPLA2-III inh 2.3.
For CN(c1cccnc1)c1ccc(NC(=O)Cc2c[nH]c3ccccc23)cc1Br the results were PLCb3 inh -64.6, PLC-gamma1 inh -46.2 and sPLA2-III inh -5.5.
C=CCN(Cc1ccccc1)C(C#CC(=C)C)Cc1ccccc1 (stereo not given) was read as PLCb3 inh -0.6, PLC-gamma1 inh -2.0 and sPLA2-III inh 9.0.
For COc1ccc(OC)c(CN2C(=O)CN(S(C)(=O)=O)CC2(C)c2nnnn2C2CCCC2)c1 (stereo not given) the results were PLCb3 inh 0.5, PLC-gamma1 inh -0.8 and sPLA2-III inh -5.5.
Cc1cccc(C(=O)N2CCC(=O)N([C@H](COCc3ccccc3)Cc3ccccc3)CC2)c1 was read as PLCb3 inh -3.0, Tb MetRS inh -1.1, PLC-gamma1 inh -1.8 and sPLA2-III inh 2.6.
Screening C=CC[C@H](CC(=O)N(CCO)Cc1ccccc1)C(=O)NC[C@H](OC(=O)[C@@H](CC=C)Cc1ccc(F)cc1)c1ccccc1 returned PLCb3 inh -0.2, Tb MetRS inh -0.6, PLC-gamma1 inh 4.2 and sPLA2-III inh -0.9.
For COc1ccc(/C=N/Nc2nnc(Cc3ccc(OC)c(OC)c3)c(=O)[nH]2)cc1OC the results were PLCb3 inh 10.8*, Tb MetRS inh 0.5, PLC-gamma1 inh 4.0, sPLA2-III inh -2.5, PLCgamma1 ctr 2.5 and PLCb3 confirm 3.9.
CCn1c(=S)[nH]c2cc(Cl)ccc21 was read as PLCb3 inh -8.0, Tb MetRS inh 0.3, PLC-gamma1 inh -1.3 and sPLA2-III inh 11.8.
Screening Cc1ccc(C(=O)Cn2c(C(=O)O)cc3ccccc32)cc1 returned PLCb3 inh -7.8, Tb MetRS inh -2.2, PLC-gamma1 inh -1.9 and sPLA2-III inh -3.5.
Screening CC(C)(C)NC(=O)C(c1ccc(-c2ccccc2)cc1)n1c(=O)c(-c2ccco2)nc2ccccc21 (stereo not given) returned PLCb3 inh -39.4, Tb MetRS inh -0.5, PLC-gamma1 inh -30.1 and sPLA2-III inh 2.9.
Screening Cc1cccc(Nc2nnc(SCC(=O)Nc3ccc(C(=O)O)cc3)s2)c1 returned PLCb3 inh 0.2, Tb MetRS inh -0.8, PLC-gamma1 inh 9.8*, sPLA2-III inh -21.4, PLCgamma1 ctr -4.4 and PLCb3 confirm -4.0.
Cc1ccc(NC(=O)CCS(=O)(=O)c2ccccc2)c(C)c1 was read as PLCb3 inh -0.9, PLC-gamma1 inh 3.1 and sPLA2-III inh 5.6.
Screening NC(=O)CC(NC(=O)Cc1cccc2ccccc12)c1ccc(N2CCCCCC2)c([N+](=O)[O-])c1 (stereo not given) returned PLCb3 inh 13.2*, Tb MetRS inh -0.3, PLC-gamma1 inh 13.5*, sPLA2-III inh -20.4, PLCgamma1 ctr 10.1* and PLCb3 confirm -3.2.
COc1ccc(N=Cc2c(C)[nH][nH]c2=O)cc1 was read as PLCb3 inh 8.1, Tb MetRS inh -0.7, PLC-gamma1 inh 9.9*, sPLA2-III inh 9.7, PLCgamma1 ctr 0.8 and PLCb3 confirm 1.4.
`CC(C)Cn1cnc2c(Sc3c([N+](=O)[O-])ncn3C)nc(N)nc21` gave PLCb3 inh 11.6*, Tb MetRS inh 0.0, PLC-gamma1 inh 21.5*, sPLA2-III inh -1.3, PLCgamma1 ctr 2.5 and PLCb3 confirm 5.2.
`CCC[C@H]1[C@@H](OC(=O)Oc2ccc([N+](=O)[O-])cc2)CC[C@@]23CCCN2C(=O)CCC[C@@H]13` gave PLCb3 inh 3.3, PLC-gamma1 inh 1.8 and sPLA2-III inh -1.4.
For O=C(Nc1ccc(S(=O)(=O)N2CCCC2)cc1)c1ccccc1 the results were PLCb3 inh -5.4, Tb MetRS inh 0.1, PLC-gamma1 inh -3.4 and sPLA2-III inh 5.7.
For Clc1ccccc1OCCN1CCC(Cc2ccccc2)CC1 the results were PLCb3 inh 18.3*, Tb MetRS inh 0.0, PLC-gamma1 inh 20.3*, sPLA2-III inh -9.1, PLCgamma1 ctr -0.3 and PLCb3 confirm -5.0.
`CC1CCN(C(C(=O)NC2CCCCC2)c2cc3c(cc2[N+](=O)[O-])OCO3)CC1` (stereo not given) gave PLCb3 inh -3.6, Tb MetRS inh 0.1, PLC-gamma1 inh -1.7 and sPLA2-III inh 11.7.
For O=C(Nc1ccc(Cl)c([N+](=O)[O-])c1)c1ccncc1 the results were PLCb3 inh 2.9, Tb MetRS inh 1.7, PLC-gamma1 inh 10.8*, sPLA2-III inh 9.8, PLCgamma1 ctr -6.5 and PLCb3 confirm 1.2.
CCCc1nnc(NC(=O)CCC(=O)N2CCN(Cc3ccc(C)cc3C)CC2)s1 was read as PLCb3 inh -9.9, Tb MetRS inh -0.3, PLC-gamma1 inh -0.9 and sPLA2-III inh -10.9.
O=C(Nc1ccc(Br)cc1)C1CCCN(S(=O)(=O)c2cccnc2)C1 (stereo not given) was read as PLCb3 inh 11.2*, Tb MetRS inh 0.6, PLC-gamma1 inh 5.1, sPLA2-III inh 1.4, PLCgamma1 ctr 1.2 and PLCb3 confirm 4.0.
For CCCCNC(=O)C[C@@H]1C[C@@]2(C(=O)OC)CCCCC=C2N(Cc2cccc3ccccc23)C1=O the results were PLCb3 inh -2.1, Tb MetRS inh -1.9, PLC-gamma1 inh 10.5*, sPLA2-III inh 12.7, PLCgamma1 ctr -0.8 and PLCb3 confirm 4.5.
`CC(=O)Nc1nc2ncccn2c1-c1ccc(F)c(F)c1` gave PLCb3 inh inactive, PLC-gamma1 inh inactive and sPLA2-III inh 15.6.
CCN(C(=O)CSc1nnc(-c2cccnc2)n1Cc1ccco1)c1ccccc1 was read as PLCb3 inh -3.0, PLC-gamma1 inh 2.8 and sPLA2-III inh 10.6.
Screening Cc1cc(NC(=O)CSc2nnc3c4c(C)c(C)sc4ncn23)no1 returned PLCb3 inh 11.8*, Tb MetRS inh -0.4, PLC-gamma1 inh -6.0, sPLA2-III inh 6.7, PLCgamma1 ctr -3.6 and PLCb3 confirm -2.2.
